ChEMBL document CHEMBL5058577, “EUbOPEN Chemogenomics Library 2 (Multiplex)” (2022)

Test system: Fibroblast
Assay: Multiplex assay against human fibroblast
Assay type: toxicity, cell-based
Procedure, shortened: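 On a CQ1 microscope at 37°C and 5% CO2, live cells were imaged after compound addition. They had been stained at seeding with Hoechst33342, BioTracker Green Microtubule Cytoskeleton Dye, MitoTracker Red and Annexin V Alexa Fluor 680. CellPathfinder machine-learning gating assigned cells to Hoechst high-intensity objects or normal cells, normal cells to healthy, pyknosed or fragmented nuclei, and pyknosed cells to mitotic or apoptotic. Tubulin, mitochondrial-mass and membrane-permeability phenotypes are per cents of healthy-nucleus cells.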

[1] = 12 h, 1 µM, compound concentration 1 uM, replicate 1
[2] = 12 h, 1 µM, compound concentration 1 uM, replicate 2
[3] = 12 h, 10 µM, compound concentration 10 uM, replicate 1
[4] = 12 h, 10 µM, compound concentration 10 uM, replicate 2
[5] = 24 h, 1 µM, compound concentration 1 uM, replicate 1
[6] = 24 h, 1 µM, compound concentration 1 uM, replicate 2
[7] = 24 h, 10 µM, compound concentration 10 uM, replicate 1
[8] = 24 h, 10 µM, compound concentration 10 uM, replicate 2
[9] = 48 h, 1 µM, compound concentration 1 uM, replicate 1
[10] = 48 h, 1 µM, compound concentration 1 uM, replicate 2
[11] = 48 h, 10 µM, compound concentration 10 uM, replicate 1
[12] = 48 h, 10 µM, compound concentration 10 uM, replicate 2

O=c1nc2[nH]c3ccccc3nc-2c(=O)[nH]1 [ALLOXAZINE]
Population Apoptotic (%) [1]: 56% | Population Fragmented Nuclei (%) [1]: 16% | Population Healthy Nuclei (%) [1]: 67% | Population Hoechst High Intensity Objects (%) [1]: 5% | Population Membrane Permeable-Phenotype (%) [1]: 0% | Population Mitochondria Different-Phenotype (%) [1]: 2% | Population Mitotic Cells (%) [1]: 43% | Population Normal (%) [1]: 94% | Population Pyknosed Nuclei (%) [1]: 16% | Population Tubulin-Different-Phenotype (%) [1]: 23% | Total Cell Count [1]: 193 | Population Apoptotic (%) [2]: 37% | Population Fragmented Nuclei (%) [2]: 26% | Population Healthy Nuclei (%) [2]: 50% | Population Hoechst High Intensity Objects (%) [2]: 3% | Population Membrane Permeable-Phenotype (%) [2]: 6% | Population Mitochondria Different-Phenotype (%) [2]: 3% | Population Mitotic Cells (%) [2]: 62% | Population Normal (%) [2]: 96% | Population Pyknosed Nuclei (%) [2]: 23% | Population Tubulin-Different-Phenotype (%) [2]: 33% | Total Cell Count [2]: 131 | Population Apoptotic (%) [3]: 33% | Population Fragmented Nuclei (%) [3]: 23% | Population Healthy Nuclei (%) [3]: 60% | Population Hoechst High Intensity Objects (%) [3]: 4% | Population Membrane Permeable-Phenotype (%) [3]: 3% | Population Mitochondria Different-Phenotype (%) [3]: 5% | Population Mitotic Cells (%) [3]: 66% | Population Normal (%) [3]: 95% | Population Pyknosed Nuclei (%) [3]: 15% | Population Tubulin-Different-Phenotype (%) [3]: 23% | Total Cell Count [3]: 158 | Population Apoptotic (%) [4]: 41% | Population Fragmented Nuclei (%) [4]: 41% | Population Healthy Nuclei (%) [4]: 38% | Population Hoechst High Intensity Objects (%) [4]: 1% | Population Mitochondria Different-Phenotype (%) [4]: 15% | Population Mitotic Cells (%) [4]: 58% | Population Normal (%) [4]: 98% | Population Pyknosed Nuclei (%) [4]: 20% | Population Tubulin-Different-Phenotype (%) [4]: 57% | Total Cell Count [4]: 86 | Population Apoptotic (%) [5]: 52% | Population Fragmented Nuclei (%) [5]: 17% | Population Healthy Nuclei (%) [5]: 69% | Population Hoechst High Intensity Objects (%) [5]: 3% | Population Membrane Permeable-Phenotype (%) [5]: 0% | Population Mitochondria Different-Phenotype (%) [5]: 2% | Population Mitotic Cells (%) [5]: 47% | Population Normal (%) [5]: 96% | Population Pyknosed Nuclei (%) [5]: 12% | Population Tubulin-Different-Phenotype (%) [5]: 21% | Total Cell Count [5]: 190 | Population Apoptotic (%) [6]: 36% | Population Fragmented Nuclei (%) [6]: 31% | Population Healthy Nuclei (%) [6]: 41% | Population Hoechst High Intensity Objects (%) [6]: 4% | Population Membrane Permeable-Phenotype (%) [6]: 2% | Population Mitochondria Different-Phenotype (%) [6]: 0% | Population Mitotic Cells (%) [6]: 63% | Population Normal (%) [6]: 95% | Population Pyknosed Nuclei (%) [6]: 27% | Population Tubulin-Different-Phenotype (%) [6]: 31% | Total Cell Count [6]: 114 | Population Apoptotic (%) [7]: 47% | Population Fragmented Nuclei (%) [7]: 19% | Population Healthy Nuclei (%) [7]: 64% | Population Hoechst High Intensity Objects (%) [7]: 3% | Population Membrane Permeable-Phenotype (%) [7]: 0% | Population Mitochondria Different-Phenotype (%) [7]: 2% | Population Mitotic Cells (%) [7]: 52% | Population Normal (%) [7]: 96% | Population Pyknosed Nuclei (%) [7]: 15% | Population Tubulin-Different-Phenotype (%) [7]: 22% | Total Cell Count [7]: 153 | Population Apoptotic (%) [8]: 64% | Population Fragmented Nuclei (%) [8]: 45% | Population Healthy Nuclei (%) [8]: 32% | Population Mitochondria Different-Phenotype (%) [8]: 7% | Population Mitotic Cells (%) [8]: 35% | Population Pyknosed Nuclei (%) [8]: 21% | Population Tubulin-Different-Phenotype (%) [8]: 50% | Total Cell Count [8]: 82 | Population Apoptotic (%) [9]: 71% | Population Fragmented Nuclei (%) [9]: 14% | Population Healthy Nuclei (%) [9]: 72% | Population Hoechst High Intensity Objects (%) [9]: 9% | Population Membrane Permeable-Phenotype (%) [9]: 0% | Population Mitochondria Different-Phenotype (%) [9]: 1% | Population Mitotic Cells (%) [9]: 28% | Population Normal (%) [9]: 90% | Population Pyknosed Nuclei (%) [9]: 13% | Population Tubulin-Different-Phenotype (%) [9]: 23% | Total Cell Count [9]: 178 | Population Apoptotic (%) [10]: 39% | Population Fragmented Nuclei (%) [10]: 30% | Population Healthy Nuclei (%) [10]: 48% | Population Hoechst High Intensity Objects (%) [10]: 3% | Population Membrane Permeable-Phenotype (%) [10]: 9% | Population Mitotic Cells (%) [10]: 60% | Population Normal (%) [10]: 96% | Population Pyknosed Nuclei (%) [10]: 20% | Population Tubulin-Different-Phenotype (%) [10]: 56% | Total Cell Count [10]: 114 | Population Apoptotic (%) [11]: 55% | Population Fragmented Nuclei (%) [11]: 26% | Population Healthy Nuclei (%) [11]: 61% | Population Hoechst High Intensity Objects (%) [11]: 6% | Population Membrane Permeable-Phenotype (%) [11]: 2% | Population Mitochondria Different-Phenotype (%) [11]: 3% | Population Mitotic Cells (%) [11]: 44% | Population Normal (%) [11]: 93% | Population Pyknosed Nuclei (%) [11]: 11% | Population Tubulin-Different-Phenotype (%) [11]: 29% | Total Cell Count [11]: 164 | Population Apoptotic (%) [12]: 45% | Population Fragmented Nuclei (%) [12]: 49% | Population Healthy Nuclei (%) [12]: 36% | Population Hoechst High Intensity Objects (%) [12]: 2% | Population Membrane Permeable-Phenotype (%) [12]: 3% | Population Mitochondria Different-Phenotype (%) [12]: 17% | Population Mitotic Cells (%) [12]: 54% | Population Normal (%) [12]: 97% | Population Pyknosed Nuclei (%) [12]: 13% | Population Tubulin-Different-Phenotype (%) [12]: 51% | Total Cell Count [12]: 81
